Source: ChEMBL document CHEMBL2407059, “Discovery and characterization of carbamothioylacrylamides as EP2 selective antagonists” (ACS Med Chem Lett, 2013)
Converted amounts (≈) assume the structure as drawn. The source made the active and inactive calls. The calls are words filed in the database; no cut-off is given here.

Legend:
C6 = experiment: Cytotoxicity against rat C6 cells after 48 hrs; type: cell-based; conditions: c6, 48 h
Method in brief: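 C6G cells are incubated with compound for 48 h, then cell viability is measured and CC50 derived.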

[1] = target: T1, Prostaglandin D2 receptor (Homo sapiens) (UniProt Q13258); experiment: Antagonist activity at human DP1 receptor overexpressed in rat C6 cells assessed as inhibition of BW245C-induced cAMP accumulation incubated for 10 mins prior to BW245C addition measured after 40 mins by TR-FRET assay; type: functional, cell-based
T1 sequence (whole entry): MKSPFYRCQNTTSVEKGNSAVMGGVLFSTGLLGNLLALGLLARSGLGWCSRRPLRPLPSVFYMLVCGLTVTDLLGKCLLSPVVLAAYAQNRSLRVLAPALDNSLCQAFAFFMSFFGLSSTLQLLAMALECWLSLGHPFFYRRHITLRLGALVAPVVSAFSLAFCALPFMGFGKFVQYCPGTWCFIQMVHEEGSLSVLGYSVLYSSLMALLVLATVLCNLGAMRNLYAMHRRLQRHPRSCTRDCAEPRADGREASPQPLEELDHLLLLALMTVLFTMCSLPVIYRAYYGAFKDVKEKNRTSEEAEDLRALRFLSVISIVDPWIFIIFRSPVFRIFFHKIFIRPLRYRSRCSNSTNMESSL

[2] = Metabolic stability in mouse liver microsomes assessed as compound remaining at 1 to 10 uM after 60 mins; type: ADME, Microsome; conditions: read-out: Stability
[3] = Metabolic stability in human liver microsomes assessed as compound remaining at 1 to 10 uM after 60 mins; type: ADME, Microsome; conditions: read-out: Stability
[4] = target: Prostaglandin E2 receptor EP4 subtype (Homo sapiens) (UniProt P35408); experiment: Antagonist activity at human EP4 receptor overexpressed in rat C6 cells assessed as inhibition of PGE2-induced cAMP accumulation incubated for 10 mins prior to PGE2 addition measured after 40 mins by TR-FRET assay; type: functional, cell-based
[5] = target: Prostaglandin E2 receptor EP2 subtype (Mus musculus) (UniProt Q62053); experiment: Inhibition of EP2 receptor-mediated mouse P388D1 macrophage activation assessed as inhibition of butaprost-induced TNF-alpha mRNA expression at 10 uM incubated for 1 hr prior to butaprost-challenge measured after 2 hrs by qRT-PCR analysis
Method in brief: (§1)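 P388D1 mouse macrophages pretreated 1 h with 10 μM antagonist or vehicle, then stimulated 2 h with EP2-selective agonist butaprost (10 μM). Inflammatory mediator mRNA quantified by qRT-PCR; n = 3–4, mean ± SEM, one-way ANOVA with post hoc Bonferroni test.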

[6] = target: Prostaglandin E2 receptor EP2 subtype (Mus musculus) (UniProt Q62053); experiment: Inhibition of EP2 receptor-mediated mouse P388D1 macrophage activation assessed as inhibition of butaprost-induced IL-23 mRNA expression at 10 uM incubated for 1 hr prior to butaprost-challenge measured after 2 hrs by qRT-PCR analysis; method in brief: as §1
[7] = target: Prostaglandin E2 receptor EP2 subtype (Mus musculus) (UniProt Q62053); experiment: Inhibition of EP2 receptor-mediated mouse P388D1 macrophage activation assessed as inhibition of butaprost-induced IL-17 mRNA expression at 10 uM incubated for 1 hr prior to butaprost-challenge measured after 2 hrs by qRT-PCR analysis; method in brief: as §1
[8] = target: Prostaglandin E2 receptor EP2 subtype (Mus musculus) (UniProt Q62053); experiment: Inhibition of EP2 receptor-mediated mouse P388D1 macrophage activation assessed as inhibition of butaprost-induced IL-12 mRNA expression at 10 uM incubated for 1 hr prior to butaprost-challenge measured after 2 hrs by qRT-PCR analysis
Method in brief: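 P388D1 macrophage line pretreated 1 h with test agent at 10 μM or vehicle, then stimulated with the EP2-selective agonist butaprost (10 μM) for 2 h. Inflammatory mediator mRNA quantified by qRT-PCR. n = 3–4, mean ± SEM, one-way ANOVA with post hoc Bonferroni test.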

[9] = target: Prostaglandin E2 receptor EP2 subtype (Mus musculus) (UniProt Q62053); experiment: Inhibition of EP2 receptor-mediated mouse P388D1 macrophage activation assessed as inhibition of butaprost-induced IL-6 mRNA expression at 10 uM incubated for 1 hr prior to butaprost-challenge measured after 2 hrs by qRT-PCR analysis; method in brief: as §1
[10] = target: Prostaglandin E2 receptor EP2 subtype (Mus musculus) (UniProt Q62053); experiment: Inhibition of EP2 receptor-mediated mouse P388D1 macrophage activation assessed as inhibition of butaprost-induced IL-1beta mRNA expression at 10 uM incubated for 1 hr prior to butaprost-challenge measured after 2 hrs by qRT-PCR analysis; method in brief: as §1
[11] = target: Prostaglandin E2 receptor EP2 subtype (Mus musculus) (UniProt Q62053); experiment: Inhibition of EP2 receptor-mediated mouse P388D1 macrophage activation assessed as inhibition of butaprost-induced COX-2 mRNA expression at 10 uM incubated for 1 hr prior to butaprost-challenge measured after 2 hrs by qRT-PCR analysis; method in brief: as §1
Brain [12] = experiment: Drug uptake in C57BL/6 mouse brain at 10 mg/kg, ip after 1 hr; type: ADME, organism-based; design: dose 10 mg/kg, route intraperitoneal; conditions: in vivo
Method in brief: (§2)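 Female C57BL/6 mice dosed 10 mg/kg by oral gavage or 5 mg/kg i.p. (10 mg/kg i.p. also examined for brain) in vehicle of 10% DMSO, 70% PEG400, 20% sterile water. Brain tissue collected at 1 and 2 h post-dose; brain-to-plasma ratio reported.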

Nucleic Acid = experiment: Ratio of drug level in brain to plasma in C57BL/6 mouse at 10 mg/kg, ip; type: ADME, organism-based; design: dose 10 mg/kg, route intraperitoneal
Method in brief: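 Female C57BL/6 mice dosed 10 mg/kg i.p. Plasma prepared from blood, and brain tissue collected at 1 h. Brain-to-plasma concentration ratio calculated from the two levels.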

Brain [13] = experiment: Drug uptake in C57BL/6 mouse brain at 5 mg/kg, ip after 1 to 2 hrs; type: ADME, organism-based; design: dose 5 mg/kg, route intraperitoneal; conditions: in vivo; method in brief: as §2
[14] = Plasma concentration in C57BL/6 mouse at 5 mg/kg, ip after 30 mins; type: ADME, organism-based; design: dose 5 mg/kg, route intraperitoneal
Method in brief: (§3)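 Female C57BL/6 mice dosed 10 mg/kg by oral gavage or 5 mg/kg i.p. in 10% DMSO/70% PEG400/20% sterile water. Blood drawn at five time points from 0.5 to 8 h and processed to plasma. Compound concentration in plasma measured; n = 3 mice per time point, mean ± SEM.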

Brain [15] = experiment: Drug uptake in C57BL/6 mouse brain at 10 mg/kg, po after 1 to 2 hrs; type: ADME, organism-based; design: dose 10 mg/kg, route oral; conditions: in vivo; method in brief: as §2
[16] = Plasma concentration in C57BL/6 mouse at 10 mg/kg, po after 30 mins; type: ADME, organism-based; design: dose 10 mg/kg, route oral; method in brief: as §3
[17] = Aqueous solubility of the compound in PBS buffer at pH 7.0 by nephelometry; type: physicochemical
[18] = Inhibition of Staphylococcus aureus NadD
[19] = target: Beta-2 adrenergic receptor (Homo sapiens) (UniProt P07550); experiment: Inhibition of beta2-adrenergic receptor (unknown origin) overexpressed in rat C6G cells up to 40 uM by TR-FRET assay; type: cell-based
[20] = target: Prostaglandin E2 receptor EP4 subtype (Homo sapiens) (UniProt P35408); experiment: Inhibition of human EP4 receptor overexpressed in rat C6G cells up to 40 uM by TR-FRET assay; type: cell-based
[21] = target: T2, Prostaglandin E2 receptor EP2 subtype (Homo sapiens, UniProt P43116); experiment: Antagonist activity at human EP2 receptor overexpressed in rat C6 cells assessed as inhibition of PGE2-induced cAMP accumulation incubated for 10 mins prior to PGE2 addition measured after 40 mins by TR-FRET assay; type: functional, cell-based
[22] = target: Prostacyclin receptor (Homo sapiens) (UniProt P43119); experiment: Antagonist activity at human IP receptor overexpressed in rat C6 cells assessed as inhibition of iloprost-induced cAMP accumulation incubated for 10 mins prior to iloprost addition measured after 40 mins by TR-FRET assay; type: functional, cell-based
[23] = target: T2, Prostaglandin E2 receptor EP2 subtype; experiment: Competitive antagonist activity at human EP2 receptor overexpressed in rat C6 cells by Schild plot analysis; type: cell-based

Sequence of Prostaglandin E2 receptor EP4 subtype (Homo sapiens) (P35408 whole entry): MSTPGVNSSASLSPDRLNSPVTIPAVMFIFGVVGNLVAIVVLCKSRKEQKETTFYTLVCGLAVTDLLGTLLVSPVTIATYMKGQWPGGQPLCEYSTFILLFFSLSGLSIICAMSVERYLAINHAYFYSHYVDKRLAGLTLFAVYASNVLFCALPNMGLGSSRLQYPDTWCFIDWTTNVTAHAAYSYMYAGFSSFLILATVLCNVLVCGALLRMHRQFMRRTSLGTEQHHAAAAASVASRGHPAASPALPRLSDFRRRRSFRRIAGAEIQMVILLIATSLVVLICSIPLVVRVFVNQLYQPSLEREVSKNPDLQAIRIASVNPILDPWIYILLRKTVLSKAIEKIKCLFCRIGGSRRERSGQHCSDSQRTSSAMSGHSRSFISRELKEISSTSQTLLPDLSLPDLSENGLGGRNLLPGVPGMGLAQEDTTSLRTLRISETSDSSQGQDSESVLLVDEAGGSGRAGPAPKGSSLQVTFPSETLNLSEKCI
T2 sequence (P43116 whole entry): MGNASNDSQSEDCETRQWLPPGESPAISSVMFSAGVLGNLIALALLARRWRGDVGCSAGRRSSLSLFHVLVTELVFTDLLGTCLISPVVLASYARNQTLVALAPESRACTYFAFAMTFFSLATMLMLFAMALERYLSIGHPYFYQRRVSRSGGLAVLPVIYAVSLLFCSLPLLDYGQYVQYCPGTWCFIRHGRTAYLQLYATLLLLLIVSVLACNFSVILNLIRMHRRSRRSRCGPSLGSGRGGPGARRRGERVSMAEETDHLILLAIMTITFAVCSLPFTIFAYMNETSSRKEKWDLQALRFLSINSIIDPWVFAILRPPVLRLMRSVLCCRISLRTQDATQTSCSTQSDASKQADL
Sequence of Prostaglandin E2 receptor EP2 subtype (Mus musculus) (Q62053 whole entry): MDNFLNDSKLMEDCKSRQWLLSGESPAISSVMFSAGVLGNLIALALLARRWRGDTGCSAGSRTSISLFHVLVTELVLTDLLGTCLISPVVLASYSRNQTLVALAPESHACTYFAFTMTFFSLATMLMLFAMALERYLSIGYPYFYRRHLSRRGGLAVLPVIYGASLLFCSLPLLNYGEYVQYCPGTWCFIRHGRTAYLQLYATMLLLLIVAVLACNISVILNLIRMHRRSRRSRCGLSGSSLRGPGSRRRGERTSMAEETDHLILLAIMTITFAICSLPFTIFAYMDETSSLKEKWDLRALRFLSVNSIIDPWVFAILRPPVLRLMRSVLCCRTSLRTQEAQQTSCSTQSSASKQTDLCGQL
Sequence of Prostacyclin receptor (Homo sapiens) (P43119 whole entry): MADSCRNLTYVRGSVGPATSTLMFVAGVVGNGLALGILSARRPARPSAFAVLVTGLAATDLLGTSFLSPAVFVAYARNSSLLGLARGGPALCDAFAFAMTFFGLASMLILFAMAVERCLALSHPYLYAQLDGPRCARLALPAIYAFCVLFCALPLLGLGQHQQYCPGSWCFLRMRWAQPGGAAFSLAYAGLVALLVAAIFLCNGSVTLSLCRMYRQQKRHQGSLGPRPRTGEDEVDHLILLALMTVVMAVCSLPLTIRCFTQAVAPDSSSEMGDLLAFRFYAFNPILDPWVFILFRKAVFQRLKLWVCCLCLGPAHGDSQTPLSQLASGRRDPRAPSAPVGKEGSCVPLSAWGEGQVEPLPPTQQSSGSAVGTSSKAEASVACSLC
Sequence of Beta-2 adrenergic receptor (Homo sapiens) (P07550 whole entry, looked up): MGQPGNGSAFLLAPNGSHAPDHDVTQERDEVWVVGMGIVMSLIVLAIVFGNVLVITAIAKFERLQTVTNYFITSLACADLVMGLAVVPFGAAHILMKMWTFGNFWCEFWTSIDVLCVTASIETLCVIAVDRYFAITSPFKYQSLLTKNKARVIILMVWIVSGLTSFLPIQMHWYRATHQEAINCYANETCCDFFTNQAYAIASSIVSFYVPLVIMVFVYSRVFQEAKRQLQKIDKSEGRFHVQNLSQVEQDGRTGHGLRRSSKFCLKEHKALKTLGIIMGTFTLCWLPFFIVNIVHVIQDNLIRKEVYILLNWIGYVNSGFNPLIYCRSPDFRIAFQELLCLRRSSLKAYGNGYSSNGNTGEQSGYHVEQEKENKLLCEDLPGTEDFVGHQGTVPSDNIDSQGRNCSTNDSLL

CCc1nnc(NS(=O)(=O)c2ccc(NC(=S)NC(=O)/C=C/c3ccccc3)cc2)s1
CC50 (C6): 370 µM | Kb [1]: 9.8 µM

COc1cc(NS(=O)(=O)c2ccc(NC(=S)NC(=O)/C=C/c3ccc(F)cc3)cc2)ncn1
remaining at 1 h, up to 10 µM [2]: 40% | remaining at 1 h, up to 10 µM [3]: 40% | CC50 (C6): 378 µM | Kb [4]: 18.2 µM | KB [1]: inactive

CCc1nnc(NS(=O)(=O)c2ccc(NC(=S)NC(=O)/C=C/c3ccc(F)cc3)cc2)s1
inhibition [5]: Active | inhibition [6]: Active | inhibition [7]: Active | inhibition [8]: Active | inhibition [9]: Active | inhibition [10]: Active | inhibition [11]: Active | Drug uptake (Brain [12]): Active | BPR (Nucleic Acid): 0.02 | Drug uptake (Brain [13]): Not Active | concentration at 0.5 h [14]: 30 µM | Drug uptake (Brain [15]): Not Active | concentration at 0.5 h [16]: 12 µM | remaining at 1 h, up to 10 µM [2]: 40% | remaining at 1 h, up to 10 µM [3]: 40% | solubility kinetic [17]: 71 µg/mL (≈ 144 µM) | CC50 (C6): 326 µM | IC50 [18]: 4.5 µM | inhibition [19]: inactive | inhibition [20]: inactive | IC50 [21]: 1.6 µM | inhibition [21]: Dose-dependent effect

COc1ccc(NS(=O)(=O)c2ccc(NC(=S)NC(=O)/C=C/c3ccc(C)cc3)cc2)nn1
CC50 (C6): 150 µM | Kb [4]: 20.5 µM | Kb [22]: 0.36 µM | KB [1]: inactive | Kb [23]: 0.0133 µM

COc1cc(NS(=O)(=O)c2ccc(NC(=S)NC(=O)c3cccs3)cc2)nc(OC)n1
CC50 (C6): 258 µM | Kb [22]: 5.9 µM | Kb [1]: 25.2 µM

COc1cc(NS(=O)(=O)c2ccc(NC(=S)NC(=O)c3sc4cc(F)ccc4c3Cl)cc2)nc(OC)n1
CC50 (C6): 96 µM | Kb [4]: 0.7 µM | Kb [22]: 21 µM | Kb [1]: 8.7 µM | Kb [23]: 0.108 µM

CCc1nnc(NS(=O)(=O)c2ccc(NC(=S)NC(=O)/C=C/c3ccc(OC)cc3)cc2)s1
CC50 (C6): 365 µM | Kb [4]: 13 µM | Kb [22]: 0.36 µM | Kb [1]: 46.6 µM | Kb [23]: 0.0345 µM

CCc1nnc(NS(=O)(=O)c2ccc(NC(=S)NC(=O)/C=C/c3cccs3)cc2)s1
CC50 (C6): 330 µM | Kb [22]: 2.26 µM

CCc1nnc(NS(=O)(=O)c2ccc(NC(=S)NC(=O)c3ccc(OC)cc3)cc2)s1
CC50 (C6): 186 µM | Kb [22]: 1.73 µM | Kb [1]: 16.1 µM
